ChEMBL document CHEMBL4052793, “Synthesis and Biological Evaluation of Paclitaxel and Camptothecin Prodrugs on the Basis of 2-Nitroimidazole” (ACS Med Chem Lett, 2017)

Key:
[1] = Half life in ABS buffer at 10 uM at pH 5.0 by HPLC method; assay type: physicochemical
[2] = Half life in PBS buffer at 10 uM at pH 6.5 by HPLC method; assay type: physicochemical
[3] = Half life in PBS buffer at 10 uM at pH 7.4 by HPLC method; assay type: physicochemical
[4] = Drug degradation in human plasma assessed as compound half life at 10 uM by HPLC method; assay type: ADME, cell-free
Procedure, shortened: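 Incubated in human plasma in vitro; remaining prodrug followed by HPLC over time and half-life derived.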

[5] = Prodrug conversion in Pd/C assessed as PTX formation at 1 mg after 2 hrs in presence of H2 by LC/MS method
Procedure, shortened: (§1)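 Chemical reduction over Pd/C under H2 in THF at 37 °C. Products were analysed to follow release of the parent drug.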

[6] = Prodrug conversion in Pd/C assessed as 2-aminoimidazole intermediate of 3C-PTX formation at 1 mg after 2 hrs in presence of H2 by LC/MS method; procedure, shortened: as §1
[7] = Prodrug conversion assessed as Escherichia coli nitroreductase mediated SN38 reduction by measuring half life at 10 uM in presence of NADPH by HPLC method; assay type: ADME; conditions: isolated protein
Procedure, shortened: (§2)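 Prodrugs at 10 μM (1% DMSO) in PBS pH 7.4 incubated at 37 °C with E. coli nitroreductase (50 μg/mL) and NADPH (1 μmol/mL) for up to 1 h. Prodrug loss and active drug release tracked by HPLC.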

[8] = system: NCI-H460; assay: Cytotoxicity against human NCI-H460 cells assessed as growth reduction under normoxic condition after 72 hrs by MTT assay; assay type: functional, cell-based; conditions: NCI-H460, 72 h
Procedure, shortened: (§3)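 H460 lung and HT29 colon carcinoma cells exposed to a range of compound concentrations for 72 h, either in air (normoxic) or under hypoxia (94% N2, 5% CO2, 1% O2). Viability/proliferation read by MTT; IC50 for proliferation inhibition.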

[9] = system: NCI-H460; assay: Cytotoxicity against human NCI-H460 cells assessed as growth reduction under hypoxic condition after 72 hrs by MTT assay; assay type: functional, cell-based; conditions: NCI-H460, 72 h; procedure, shortened: as §3
[10] = system: HT-29; assay: Cytotoxicity against human HT-29 cells assessed as growth reduction under normoxic condition after 72 hrs by MTT assay; assay type: functional, cell-based; conditions: HT-29, 72 h; procedure, shortened: as §3
[11] = system: HT-29; assay: Cytotoxicity against human HT-29 cells assessed as growth reduction under hypoxic condition after 72 hrs by MTT assay; assay type: functional, cell-based; conditions: HT-29, 72 h; procedure, shortened: as §3
[12] = Selectivity ratio, IC50 for human H460 cells under normoxic condition to IC50 for human H460 cells under hypoxic condition; assay type: functional
[13] = system: HT-29; assay: Selectivity ratio, IC50 for human HT-29 cells under normoxic condition to IC50 for human HT29 cells under hypoxic condition; assay type: functional
[14] = species: Mus musculus; assay: Drug degradation in mouse plasma assessed as compound half life at 10 uM by HPLC method
[15] = Prodrug conversion in Pd/C assessed as 2-aminoimidazole intermediate of 2C-PTX formation at 1 mg after 2 hrs in presence of H2 by LC/MS method; procedure, shortened: as §1
[16] = Prodrug conversion assessed as Escherichia coli nitroreductase mediated 2-aminoimidazole intermediate of 2C-PTX formation at 10 uM after 1 hr in presence of NADPH by HPLC method; assay type: ADME; conditions: isolated protein; procedure, shortened: as §2
[17] = Drug level in Pd/C using 1 mg 3C-SN38 assessed as compound formation in presence of H2 after 2 hrs by LC/MS method; procedure, shortened: as §1
[18] = Drug level in Pd/C treated with 3C-PTX at 1 mg in presence of H2 after 2 hrs by LC/MS method; procedure, shortened: as §1
[19] = Drug level in Pd/C treated with 2C-PTX at 1 mg in presence of H2 after 2 hrs by LC/MS method; procedure, shortened: as §1
[20] = Prodrug conversion in Pd/C assessed as SN38 formation at 1 mg after 2 hrs in presence of H2 by LC/MS method; procedure, shortened: as §1
[21] = Prodrug conversion in Pd/C assessed as 2-aminoimidazole intermediate of 3C-SN38 formation at 1 mg after 2 hrs in presence of H2 by LC/MS method; procedure, shortened: as §1

Structure (SMILES) | half-life at 10 µM [1] [h] | half-life at 10 µM [2] [h] | half-life at 10 µM [3] [h] | half-life at 10 µM [4] [h] | Drug metabolism [5] | t1/2 [7] | IC50 [8] [µM] | IC50 [9] [µM] | IC50 [10] [µM] | IC50 [11] [µM] | Ratio IC50 [12] | Ratio IC50 [13] | half-life at 10 µM [14] [h] | other results
CC(=O)O[C@H]1C(=O)[C@@]2(C)[C@H]([C@H](OC(=O)c3ccccc3)[C@]3(O)C[C@H](OC(=O)[C@H](OC(=O)OCCCn4ccnc4[N+](=O)[O-])[C@@H](NC(=O)c4ccccc4)c4ccccc4)C(C)=C1C3(C)C)[C@]1(OC(C)=O)CO[C@@H]1C[C@@H]2O | > 48 | 24 | 36 | 6 | Metabolite detected | <= 10 min | 0.021 | 0.018 | 0.29 | 0.159 | 1.17 | 1.82 | 0.917 | Drug metabolism [6]: Metabolite detected
CC(=O)O[C@H]1C(=O)[C@@]2(C)[C@H]([C@H](OC(=O)c3ccccc3)[C@]3(O)C[C@H](OC(=O)[C@H](OC(=O)OCCn4ccnc4[N+](=O)[O-])[C@@H](NC(=O)c4ccccc4)c4ccccc4)C(C)=C1C3(C)C)[C@]1(OC(C)=O)CO[C@@H]1C[C@@H]2O | 48 | 24 | 28 | 2 | Metabolite detected | <= 10 min | 0.009 | 0.006 | 0.14 | 0.045 | 1.5 | 3.11 | 0.333 | Drug metabolism [15]: Metabolite detected; Drug metabolism [16]: Metabolite_Notdetected
CCc1c2c(nc3ccc(O)cc13)-c1cc3c(c(=O)n1C2)COC(=O)[C@]3(O)CC [7-ETHYL-10-HYDROXYCAMPTOTHECIN] |  |  |  |  |  |  |  | 0.047 | 0.096 | 0.119 | 1.06 | 0.82 |  | Drug metabolism [17]: Metabolite detected
CCc1c2c(nc3ccc(O)cc13)-c1cc3c(c(=O)n1C2)COC(=O)[C@@]3(CC)OC(=O)OCCn1ccnc1[N+](=O)[O-] | > 48 | 41 | > 48 | 6 |  | 0.5 h | 0.091 | 0.063 | > 10 | 9.56 | 1.44 | >1.05 | 0.783 | 
CC(=O)O[C@H]1C(=O)[C@@]2(C)[C@H]([C@H](OC(=O)c3ccccc3)[C@]3(O)C[C@H](OC(=O)[C@H](O)[C@@H](NC(=O)c4ccccc4)c4ccccc4)C(C)=C1C3(C)C)[C@]1(OC(C)=O)CO[C@@H]1C[C@@H]2O [PACLITAXEL] |  |  |  |  |  |  |  |  | 0.014 | 0.015 |  |  |  | Drug metabolism [18]: Metabolite detected; Drug metabolism [19]: Metabolite detected
CCc1c2c(nc3ccc(O)cc13)-c1cc3c(c(=O)n1C2)COC(=O)[C@@]3(CC)OC(=O)OCCCn1ccnc1[N+](=O)[O-] | 40 | > 48 | > 48 | 2 |  | <= 10 min | 0.201 | 0.099 | > 10 | 6.02 | 2.03 | >1.67 | 0.617 | Drug metabolism [20]: Metabolite detected; Drug metabolism [21]: Metabolite detected
